Drawing on ChEMBL document CHEMBL1133501, “Conformationally constrained anesthetic steroids that modulate GABA(A) receptors” (J Med Chem, 2000), this text covers HD50 and IC50 for 16 compounds.

One experiment has as its system Mus musculus. The experiment in a line: Hypnotic dose required to cause a loss of righting reflex for a minimum period of 30 s in 50 percent of treated mice after intravenous administration. Type of experiment: functional. An outline of the steps: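 Mice given steroid intravenously. The endpoint was loss of righting reflex lasting at least 30 s. The dose producing this in 50% of treated mice (HD50) was derived by probit analysis and expressed in µmol·kg-1.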

The target in experiment [1] is GABA-A receptor; anion channel. The experiment in a line: Inhibition of binding of tert-butyl bicyclophosphorothionate ([35 S]TBPS) at Gamma-aminobutyric acid A receptor from rat whole brain membranes. Type of experiment: cell membranes, Membrane.

On to `CC(=O)[C@H]1CC[C@H]2[C@@H]3CC[C@@H]4C[C@H](O)CC[C@]4(C)[C@H]3CC[C@]12C` [ELTANOLONE], for which the HD50 in the experiment with Mus musculus amounted to 9.5 µM/kg. The same compound showed a concentration for half-maximal inhibition (IC50) in experiment [1] of 145 nM.
The compound `C[C@]12CC[C@@H](O)C[C@@H]1CC[C@@H]1[C@@H]2CC[C@@]2(C)[C@H]1CC[C@@]21CCO1` returned an HD50 in the experiment with Mus musculus of 62.8 µM/kg. The compound further had an IC50 in experiment [1] of 232 nM.
On to `C[C@]12CC[C@@H](O)C[C@@H]1CC[C@@H]1[C@@H]2CC[C@]2(C)[C@@H](C(=O)CO)CC[C@@H]12`, for which the HD50 in the experiment on Mus musculus turned out to be 18.5 µM/kg. Also, the IC50 in experiment [1] worked out at 192 nM.
In turn, `C[C@]12CC[C@@H](O)C[C@@H]1CC[C@@H]1[C@@H]2CC[C@]2(C)[C@@H]3O[C@@H]3C[C@@H]12` registered an HD50 with Mus musculus of 68.4 µM/kg. Moreover, the IC50 in experiment [1] came out at 5350 nM.
Compound `C[C@]12CC[C@@H](O)C[C@@H]1CC[C@@H]1[C@@H]2CC[C@]2(C)[C@@H](O)CC[C@@H]12` [ANDROSTANDIOL] yielded an HD50 with Mus musculus of 239.4 µM/kg. The IC50 in experiment [1] is 1870 nM.
In the experiment with Mus musculus, `C[C@]12CC[C@@H](O)C[C@@H]1CC[C@@H]1[C@@H]2CC[C@]2(C)C(=O)CC[C@@H]12` [ANDROSTERONE] had an HD50 of 68.9 µM/kg. The same compound came in with an IC50 in experiment [1] of 1370 nM.
In turn, `CC(=O)[C@H]1CC[C@H]2[C@@H]3CC[C@H]4C[C@H](O)CC[C@]4(C)[C@H]3C(=O)C[C@]12C` [ALFAXALONE] showed an HD50 in the experiment with Mus musculus of 6.3 µM/kg.
Same read-out and setting: for `C[C@]12CC[C@H]3[C@@H](CC[C@H]4CC(O)CC[C@@]43C)[C@@H]1CC(=O)C2` (stereo not given in full) the value was 134.7 µM/kg.
In the case of `C[C@]12CC[C@@H](O)C[C@H]1CC[C@@H]1[C@@H]2CC[C@@]2(C)[C@H]1CC[C@@]21CO1`, in the experiment on Mus musculus, the HD50 is 22.6 µM/kg. This compound showed an IC50 in experiment [1] of 221 nM.
The matching figures for `C[C@]12CC[C@@H](O)C[C@H]1CC[C@@H]1[C@@H]2CC[C@@]2(C)[C@H]1C[C@@H]1O[C@@H]12`: 38 µM/kg and 159 nM.
For `C[C@]12CC[C@@H](O)C[C@@H]1CC[C@@H]1[C@@H]2CC[C@@]2(C)[C@H]1CC[C@@]21CO1`, the HD50 with Mus musculus was found to be 19.8 µM/kg. Also, the IC50 in experiment [1] came to 55 nM.
The matching figures for `C[C@]12CC[C@@H](O)C[C@@H]1CC[C@@H]1[C@@H]2CC[C@@]2(C)[C@H](C#N)CC[C@@H]12`: 114.9 µM/kg and 1240 nM.
The matching figures for `CO[C@H]1CC[C@H]2[C@@H]3CC[C@H]4C[C@H](O)CC[C@]4(C)[C@H]3CC[C@]12C`: 23.1 µM/kg and 210 nM.
The matching figures for `C[C@]12CC[C@@H](O)C[C@@H]1CC[C@@H]1[C@@H]2CC[C@@]2(C)[C@H]1C[C@@H]1O[C@@H]12`: 17.3 µM/kg and 255 nM.
Turning to `C[C@]12CC[C@@H](O)C[C@@H]1CC[C@@H]1[C@@H]2CC[C@@]2(C)[C@H]1C[C@@H]1CO[C@@H]12`, the HD50 in the experiment on Mus musculus was found to be 146.9 µM/kg. In experiment [1], this compound came in with an IC50 of 2530 nM.
The matching figures for `CC(=O)[C@H]1CC[C@H]2[C@@H]3CC[C@H]4C[C@H](O)CC[C@]4(C)[C@H]3CC[C@]12C` [BREXANOLONE]: 10 µM/kg and 155 nM.
